Data: paper PMC5302092 (Cell, 2017)
Residues, ends and D or L forms follow the SMILES beside them. *: point of attachment. Octanoyl = CCCCCCCC(=O)*

Legend:
[1] = molecular target: cathepsin S (Homo sapiens, UniProt P25774); test: in vitro protease inhibition assay, cathepsin S; assay type: biochemical; settings: read-out: activity against cathepsin S (IC50)
How it was run: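 Commercial cathepsin S pre-activated for 2 h at 10 μg/ml in 50 mM MES pH 5.5 with 5 mM DTT, then diluted to 100 ng/ml. Assayed with 10 μM z-FR-AMC, which was added last to the enzyme/test compound mix; final DMSO below 5%. Fluorogenic read-out; leupeptin as positive control. Normalized activity data fitted to give IC50.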

[2] = molecular target: cathepsin L (Homo sapiens, UniProt P07711); test: in vitro protease inhibition assay, cathepsin L; assay type: biochemical; settings: result in words
How it was run: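 Commercial cathepsin L (0.02 μg/ml) in 50 mM MES pH 5.5 with 5 mM DTT. Substrate z-FR-AMC at 20 μM added last to the enzyme/test compound mix; final DMSO below 5%. Fluorescence read-out; leupeptin as positive control. Normalized activity data were curve-fitted.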

[3] = molecular target: T1, cathepsin H (CTSH) (Homo sapiens, UniProt P09668); test: competitive isoTOP-ABPP, THP-1 membrane fraction, cathepsin H; assay type: binding; settings: 250 nM, THP-1 membranes
T1 sequence (P09668 98-335): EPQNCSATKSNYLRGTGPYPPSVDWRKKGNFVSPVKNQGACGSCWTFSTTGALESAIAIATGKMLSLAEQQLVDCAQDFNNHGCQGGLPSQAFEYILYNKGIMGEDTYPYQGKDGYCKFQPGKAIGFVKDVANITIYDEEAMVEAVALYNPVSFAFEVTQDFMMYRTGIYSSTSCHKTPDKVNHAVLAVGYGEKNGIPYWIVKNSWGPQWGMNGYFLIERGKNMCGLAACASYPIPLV
How it was run: (§1)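 THP-1 cells grown in RPMI with 10% FBS, penicillin, streptomycin, glutamine and 50 μM βME (37 °C, 5% CO2, <10 passages). Differentiated with 200 nM PMA for 18 h, then 3 more days. Sonicated lysate spun at 100,000 g for 45 min; membrane fraction set to 1.5 mg/mL. Test compound (final 25 μM, 2.5 μM or 250 nM) or 1% TFA water vehicle for 30 min, then 100 μM IA-alkyne for 30 min, ambient temperature.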

[4] = molecular target: cathepsin C (CTSC) catalytic cysteine Cys258 (Homo sapiens, UniProt P53634); test: competitive isoTOP-ABPP, THP-1 membrane fraction, cathepsin C; assay type: binding
How it was run: as §1

[5] = molecular target: cathepsin B (CTSB) (Homo sapiens, UniProt P07858); test: competitive isoTOP-ABPP, THP-1 membrane fraction, cathepsin B; assay type: binding; settings: 250 nM, THP-1 membranes
How it was run: as §1

[6] = molecular target: cathepsin Z (CTSZ) (Homo sapiens, UniProt Q9UBR2); test: competitive isoTOP-ABPP, THP-1 membrane fraction, cathepsin Z; assay type: binding
How it was run: as §1

[7] = molecular target: cathepsin S (CTSS) (Homo sapiens, UniProt P25774); test: competitive isoTOP-ABPP, THP-1 membrane fraction, cathepsin S; assay type: binding
How it was run: as §1

[8] = molecular target: cathepsin L (CTSL1) catalytic cysteine Cys138 (Homo sapiens, UniProt P07711); test: competitive isoTOP-ABPP, THP-1 membrane fraction, cathepsin L; assay type: binding; settings: 250 nM, THP-1 membranes; R > 5 = targeted
How it was run: as §1

[9] = competitive isoTOP-ABPP, proteome-wide cysteine selectivity; assay type: binding, human; settings: THP-1, Ramos, H1975 proteomes
How it was run: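 Proteomes came from THP-1 (RPMI, 10% FBS, βME, PMA-differentiated), Ramos (RPMI, 10% FBS) and H1975 (DMEM, 20% FBS) cells. Sonicated and split at 100,000 g into soluble and membrane fractions (1.5 mg/mL); some lysed into sodium acetate at pH 5 or 5.5. Test compound or vehicle for 30 min, then 100 μM IA-alkyne for 30 min, then isotopic biotin-tag click, enrichment, trypsin/TEV digests and LC-MS/MS. Cysteines with heavy/light MS1 ratio R > 5 called targeted.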

cathepsin S (CTSS), sequence (P25774 115-331): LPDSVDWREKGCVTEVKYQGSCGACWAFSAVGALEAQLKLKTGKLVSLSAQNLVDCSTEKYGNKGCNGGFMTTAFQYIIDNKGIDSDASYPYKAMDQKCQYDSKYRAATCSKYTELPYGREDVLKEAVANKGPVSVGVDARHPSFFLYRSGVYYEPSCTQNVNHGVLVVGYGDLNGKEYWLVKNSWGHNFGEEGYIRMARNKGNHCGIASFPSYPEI
cathepsin C (CTSC) catalytic cysteine Cys258, sequence (P53634 25-463): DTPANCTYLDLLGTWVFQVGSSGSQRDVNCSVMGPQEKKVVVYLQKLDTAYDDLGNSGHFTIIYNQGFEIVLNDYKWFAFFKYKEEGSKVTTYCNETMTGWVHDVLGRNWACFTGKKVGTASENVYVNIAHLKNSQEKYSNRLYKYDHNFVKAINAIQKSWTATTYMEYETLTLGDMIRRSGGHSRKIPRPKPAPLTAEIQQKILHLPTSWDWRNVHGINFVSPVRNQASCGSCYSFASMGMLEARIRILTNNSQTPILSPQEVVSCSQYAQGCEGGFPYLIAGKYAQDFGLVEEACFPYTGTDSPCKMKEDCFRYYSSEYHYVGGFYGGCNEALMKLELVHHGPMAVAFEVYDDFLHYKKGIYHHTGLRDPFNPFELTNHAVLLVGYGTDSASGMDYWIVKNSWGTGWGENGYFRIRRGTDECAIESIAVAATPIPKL
cathepsin Z (CTSZ), sequence (Q9UBR2 62-303): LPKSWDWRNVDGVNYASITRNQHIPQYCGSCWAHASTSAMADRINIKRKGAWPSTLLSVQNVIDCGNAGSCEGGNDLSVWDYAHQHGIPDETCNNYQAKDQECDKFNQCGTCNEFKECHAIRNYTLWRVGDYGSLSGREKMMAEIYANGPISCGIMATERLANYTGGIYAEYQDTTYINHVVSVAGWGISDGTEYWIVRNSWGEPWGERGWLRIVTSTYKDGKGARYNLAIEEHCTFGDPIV
cathepsin S, sequence (P25774 115-331, species assumed): as the sequence (P25774 115-331) above
cathepsin L (CTSL1) catalytic cysteine Cys138, sequence (P07711 114-333): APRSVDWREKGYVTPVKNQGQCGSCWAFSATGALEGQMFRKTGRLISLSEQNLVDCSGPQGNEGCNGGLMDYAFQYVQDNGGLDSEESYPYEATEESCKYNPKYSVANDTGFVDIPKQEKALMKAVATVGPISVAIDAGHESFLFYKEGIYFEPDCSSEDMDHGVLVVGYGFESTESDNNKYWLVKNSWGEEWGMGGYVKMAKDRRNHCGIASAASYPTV
cathepsin L, sequence (P07711 114-333, species assumed): as the sequence (P07711 114-333) above

For `CCCCCCCC(=O)N[C@@H](CCSC)C(=O)N[C@H](C=O)Cc1ccccc1` [Compound 16, N-octanoyl-Met-Phe-H] (Octanoyl-Met-Phe-aldehyde), the IC50 [1] was 13 nM and the “inhibitory activity against cathepsin L (IC50)” value [2] was “undetectable activity”.
With `N[C@@H](Cc1ccccc1)C(=O)N[C@H](C=O)Cc1ccccc1` [Phe-Phe-H] (H-Phe-Phe-aldehyde) the “R value (heavy/light MS1 ratio), CTSH” value [3] was less than 2.0, the “R value (heavy/light MS1 ratio), CTSC catalytic cysteine Cys258” value ([4]; 250 nM, THP-1 membranes) was greater than 2.78 and the “R value (heavy/light MS1 ratio), CTSC” value ([4]; 25 μM, THP-1) was greater than 5. For the same molecule, the “R value (heavy/light MS1 ratio), CTSB” value [5] was less than 2.0, the “R value (heavy/light MS1 ratio), CTSZ” value ([6]; 250 nM, THP-1 membranes) was less than 2.0 and the “R value (heavy/light MS1 ratio), CTSZ” value ([6]; 25 μM, THP-1) was greater than 5. The “R value (heavy/light MS1 ratio), CTSS” value ([7]; 250 nM, THP-1 membranes) was less than 2.0, the “R value (heavy/light MS1 ratio), CTSS” value ([7]; 25 μM, THP-1) was greater than 5 and the “R value (heavy/light MS1 ratio), blockade of IA-alkyne labeling of CTSL1 Cys138” value [8] was greater than 20. For the same molecule, the “R value (heavy/light MS1 ratio), non-cathepsin cysteines (no additional targets)” value [9] was less than 2.0.
